Experimental data from ChEMBL document CHEMBL1149183, “Novel benzo[1,4]diazepin-2-one derivatives as endothelin receptor antagonists” (J Med Chem, 2004).

What was measured:
[1] = Log D value was evaluated; type: physicochemical; details: octanol/water, pH 7.4; read-out: Log D7.4
Summary of the method: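 Shake-flask partition, n-octanol versus aqueous phase buffered to pH 7.4 (67 mM KH2PO4/67 mM Na2HPO4), volume ratio 1:9; both phases assayed by HPLC.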

[2] = target: Cytochrome P450 2C9 (Homo sapiens, UniProt P11712); experiment: Inhibition of human cytochrome P450 2C9; type: ADME
Summary of the method: (§1)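 Human liver microsomes with isoform marker reactions near substrate Km: diclofenac 4'-hydroxylation (2C9), dextromethorphan […] (2D6), midazolam 1'-hydroxylation (3A4); metabolite formation by LC-MS/MS; IC50 reported.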

[3] = target: Cytochrome P450 3A4 (Homo sapiens, UniProt P08684); experiment: Inhibition of human cytochrome P450 3A4; type: ADME; summary of the method: as §1
[4] = target: Cytochrome P450 2D6 (Homo sapiens, UniProt P10635); experiment: Inhibition of human cytochrome P450 2D6; type: ADME; summary of the method: as §1
[5] = target: T1, Endothelin receptor type B (Homo sapiens, UniProt P24530); experiment: Antagonist activity towards human recombinant Endothelin B receptor expressed in chinese hamster ovary (CHO) cells determined using [125I]ET1 as radioligand; type: functional, cell-based
T1 sequence (P24530 whole entry): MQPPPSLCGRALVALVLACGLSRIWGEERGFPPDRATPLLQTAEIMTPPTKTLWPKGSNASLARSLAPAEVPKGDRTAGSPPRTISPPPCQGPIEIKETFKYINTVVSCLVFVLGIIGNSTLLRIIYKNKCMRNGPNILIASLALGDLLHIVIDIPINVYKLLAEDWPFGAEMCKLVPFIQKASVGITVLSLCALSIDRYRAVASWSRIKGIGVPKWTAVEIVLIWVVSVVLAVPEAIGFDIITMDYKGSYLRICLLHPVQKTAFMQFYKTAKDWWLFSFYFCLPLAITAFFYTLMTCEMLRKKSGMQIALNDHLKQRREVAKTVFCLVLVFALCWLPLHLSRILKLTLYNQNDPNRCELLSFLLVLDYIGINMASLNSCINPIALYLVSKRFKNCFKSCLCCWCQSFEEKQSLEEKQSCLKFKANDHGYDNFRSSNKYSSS

[6] = target: T2, Endothelin-1 receptor (Homo sapiens, UniProt P25101); experiment: Antagonist activity towards human recombinant Endothelin A receptor expressed in chinese hamster ovary (CHO) cells determined using [125I]ET1 as radioligand; type: functional, cell-based
T2 sequence (P25101 whole entry): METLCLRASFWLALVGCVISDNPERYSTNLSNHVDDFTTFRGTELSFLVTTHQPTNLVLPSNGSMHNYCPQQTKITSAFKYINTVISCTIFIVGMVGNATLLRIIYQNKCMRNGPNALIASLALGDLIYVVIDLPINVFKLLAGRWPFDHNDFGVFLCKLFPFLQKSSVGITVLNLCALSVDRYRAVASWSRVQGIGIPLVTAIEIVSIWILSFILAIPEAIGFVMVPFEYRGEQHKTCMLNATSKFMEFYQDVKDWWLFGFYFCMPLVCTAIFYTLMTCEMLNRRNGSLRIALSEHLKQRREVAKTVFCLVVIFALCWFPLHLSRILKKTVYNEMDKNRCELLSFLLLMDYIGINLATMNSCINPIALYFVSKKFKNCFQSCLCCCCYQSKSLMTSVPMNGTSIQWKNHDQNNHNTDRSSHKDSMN

[7] = test system: Rattus norvegicus; experiment: In vivo area between curve (ABC) as calculated from the blood pressure recordings before and after administration of 30 mg/kg to hypertensive Dahl salt sensitive rats; number of rats=6; type: functional
Summary of the method: (§2)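 Single oral dose of 30 mg/kg suspended in 10% arabic gum to hypertensive Dahl salt-sensitive rats carrying telemetry for arterial pressure and heart rate; area between pre- and post-treatment pressure curves calculated; fall in mean arterial pressure and duration of action also taken from recordings.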

[8] = species: Rattus norvegicus; experiment: Duration of action of compound for reducing the blood pressure of rats was determined; type: functional; summary of the method: as §2
[9] = species: Rattus norvegicus; experiment: Maximum effect on reduction of mean arterial blood pressure was determined in rats; type: functional; summary of the method: as §2
[10] = target: T3, Endothelin receptor (Rattus norvegicus, UniProt P26684+P21451); experiment: Inhibitory potency at native endothelin A and B receptors by inhibiting sarafotoxin Sf6 contractions of rat tracheal rings; type: functional
T3 sequence (P26684 whole entry): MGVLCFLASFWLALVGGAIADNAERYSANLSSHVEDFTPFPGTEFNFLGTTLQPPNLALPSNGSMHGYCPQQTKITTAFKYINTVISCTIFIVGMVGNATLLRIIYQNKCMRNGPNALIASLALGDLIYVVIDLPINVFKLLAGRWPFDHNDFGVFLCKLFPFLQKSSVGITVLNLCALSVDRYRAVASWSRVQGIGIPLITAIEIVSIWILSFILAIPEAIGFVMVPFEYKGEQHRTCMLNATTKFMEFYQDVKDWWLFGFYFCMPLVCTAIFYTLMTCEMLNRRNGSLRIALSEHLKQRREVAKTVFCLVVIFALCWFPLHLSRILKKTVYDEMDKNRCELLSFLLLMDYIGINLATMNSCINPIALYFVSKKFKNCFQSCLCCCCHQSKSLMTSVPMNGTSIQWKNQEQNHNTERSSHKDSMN
T3 sequence (P21451 whole entry): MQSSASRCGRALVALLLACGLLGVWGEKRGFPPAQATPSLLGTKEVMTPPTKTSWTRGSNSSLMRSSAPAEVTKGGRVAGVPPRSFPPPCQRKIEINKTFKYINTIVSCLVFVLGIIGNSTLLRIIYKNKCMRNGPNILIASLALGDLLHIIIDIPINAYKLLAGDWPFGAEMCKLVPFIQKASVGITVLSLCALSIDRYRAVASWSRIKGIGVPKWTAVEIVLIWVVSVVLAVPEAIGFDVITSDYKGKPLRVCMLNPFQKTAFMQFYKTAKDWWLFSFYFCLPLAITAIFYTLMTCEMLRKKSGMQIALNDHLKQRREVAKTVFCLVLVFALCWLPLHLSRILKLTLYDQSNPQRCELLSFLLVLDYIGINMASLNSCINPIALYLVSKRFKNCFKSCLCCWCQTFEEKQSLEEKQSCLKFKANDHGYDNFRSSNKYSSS

[11] = target: T3, Endothelin receptor; experiment: Inhibitory potency at native endothelin A and endothelin B receptors by inhibiting endothelin-1 contractions of rat aortic rings; type: functional
[12] = test system: Rattus norvegicus; experiment: In vivo area between curve (ABC) as calculated from the blood pressure recordings before and after administration of 30 mg/kg to hypertensive Dahl salt sensitive rats; number of rats=12; type: functional; summary of the method: as §2

Cytochrome P450 2D6, sequence (P10635 whole entry): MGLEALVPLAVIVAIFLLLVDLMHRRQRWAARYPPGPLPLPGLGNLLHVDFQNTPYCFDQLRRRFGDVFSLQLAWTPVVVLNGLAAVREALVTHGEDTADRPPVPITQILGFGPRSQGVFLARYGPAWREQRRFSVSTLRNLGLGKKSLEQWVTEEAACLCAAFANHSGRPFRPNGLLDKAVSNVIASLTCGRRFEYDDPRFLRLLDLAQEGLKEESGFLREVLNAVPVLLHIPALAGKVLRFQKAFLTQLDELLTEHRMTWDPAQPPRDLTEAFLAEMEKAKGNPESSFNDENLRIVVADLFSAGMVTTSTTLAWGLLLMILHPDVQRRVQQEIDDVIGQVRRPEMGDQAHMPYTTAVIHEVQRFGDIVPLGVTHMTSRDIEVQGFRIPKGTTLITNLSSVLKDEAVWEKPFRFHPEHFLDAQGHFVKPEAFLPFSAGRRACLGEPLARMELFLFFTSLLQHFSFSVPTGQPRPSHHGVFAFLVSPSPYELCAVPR
Cytochrome P450 2C9, sequence (P11712 whole entry, canonical isoform): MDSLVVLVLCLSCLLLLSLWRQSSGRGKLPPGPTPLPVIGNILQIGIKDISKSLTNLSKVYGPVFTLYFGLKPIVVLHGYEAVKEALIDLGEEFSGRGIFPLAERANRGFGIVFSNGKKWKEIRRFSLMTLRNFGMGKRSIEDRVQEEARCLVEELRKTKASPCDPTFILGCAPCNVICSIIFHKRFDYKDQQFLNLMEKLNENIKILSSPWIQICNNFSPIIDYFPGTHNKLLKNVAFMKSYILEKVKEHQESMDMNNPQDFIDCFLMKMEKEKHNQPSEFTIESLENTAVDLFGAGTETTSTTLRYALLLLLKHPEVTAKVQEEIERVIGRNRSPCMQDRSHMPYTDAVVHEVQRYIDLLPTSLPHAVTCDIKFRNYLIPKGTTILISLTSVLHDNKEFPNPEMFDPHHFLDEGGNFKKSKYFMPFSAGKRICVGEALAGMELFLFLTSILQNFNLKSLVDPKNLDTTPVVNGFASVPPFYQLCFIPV
Cytochrome P450 3A4, sequence (P08684 whole entry): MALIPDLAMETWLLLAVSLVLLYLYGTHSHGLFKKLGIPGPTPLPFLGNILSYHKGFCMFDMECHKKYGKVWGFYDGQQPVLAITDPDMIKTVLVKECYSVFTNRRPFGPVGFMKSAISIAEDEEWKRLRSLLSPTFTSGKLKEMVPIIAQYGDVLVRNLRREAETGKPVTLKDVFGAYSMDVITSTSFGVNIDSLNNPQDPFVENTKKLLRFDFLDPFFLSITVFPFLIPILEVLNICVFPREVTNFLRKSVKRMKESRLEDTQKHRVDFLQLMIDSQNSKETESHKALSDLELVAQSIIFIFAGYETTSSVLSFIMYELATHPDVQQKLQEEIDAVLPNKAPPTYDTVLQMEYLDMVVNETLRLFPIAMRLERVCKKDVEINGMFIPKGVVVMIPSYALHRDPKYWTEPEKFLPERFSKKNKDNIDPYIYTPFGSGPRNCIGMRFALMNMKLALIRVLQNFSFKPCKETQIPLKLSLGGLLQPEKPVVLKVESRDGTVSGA

| Structure (SMILES) | IC50 [5] | IC50 [6] | pA2 [11] | further results |
| --- | --- | --- | --- | --- |
| Cc1cc(C)nc(O[C@H](C(=O)O)[C@@]2(c3ccccc3)NCC(=O)N(C)c3ccccc32)n1 (racemic) | 184 nM | 12.3 nM |  | logD [1]: -2; IC50 [2]: > 50000 nM; IC50 [3]: > 50000 nM; IC50 [4]: > 50000 nM |
| COC(c1ccccc1)(c1ccccc1)[C@H](Oc1nc(C)cc(C)n1)C(=O)O (racemic) [AMBRISENTAN] |  | 21.7 nM | 7.09 | ABC [7]: 409 mmHg·h; Duration of action [8]: 32 h; Max effect [9]: -17 mmHg; pA2 [10]: 5.63 |
| COC(=O)c1ccc(CN2C(=O)CN[C@](c3ccccc3)([C@H](Oc3nc(C)cc(C)n3)C(=O)O)c3ccccc32)cc1 (racemic) | 70.3 nM | 7.4 nM | 6.98 |  |
| Cc1cc(C)nc(O[C@H](C(=O)O)[C@@]2(c3ccccc3)NCC(=O)N(Cc3c(F)cccc3F)c3ccccc32)n1 (racemic) | 17.7 nM | 1.1 nM | 7.83 |  |
| Cc1cc(C)nc(O[C@H](C(=O)O)[C@@]2(c3cccc(-c4ccccc4)c3)NCC(=O)N(Cc3c(Cl)cccc3Cl)c3ccccc32)n1 (racemic) | 25 nM | 16.9 nM | 8.98 | ABC [12]: 200 mmHg·h; Duration of action [8]: 18 h; Max effect [9]: -15 mmHg; pA2 [10]: 7.37 |
| Cc1cc(C)nc(O[C@H](C(=O)O)[C@@]2(c3ccccc3)NCC(=O)N(Cc3ccccc3F)c3ccccc32)n1 (racemic) | 33.1 nM | 3.5 nM | 7.22 |  |
| CCCCc1cccc([C@]2([C@H](Oc3nc(C)cc(C)n3)C(=O)O)NCC(=O)N(Cc3ccc(OC)cc3)c3ccccc32)c1 (racemic) | 36.5 nM | 7.9 nM | 7.69 |  |
| Cc1cc(C)cc(O[C@H](C(=O)O)[C@@]2(c3ccccc3)NCC(=O)N(Cc3c(F)cccc3Cl)c3ccccc32)c1 (racemic) | 184 nM | 18.9 nM | 6.59 | ABC [12]: 267 mmHg·h; Duration of action [8]: 30 h; Max effect [9]: -13 mmHg; pA2 [10]: 6.89 |
| Cc1cc(C)c(CN2C(=O)CN[C@](c3ccccc3)([C@H](Oc3nc(C)cc(C)n3)C(=O)O)c3ccccc32)c(C)c1 (racemic) | 15.5 nM | 6.7 nM | 8.1 |  |
| Cc1cc(C)nc(O[C@H](C(=O)O)[C@@]2(c3ccccc3)NCC(=O)N(Cc3ccc(F)cc3)c3ccccc32)n1 (racemic) | 49.7 nM | 5.9 nM | 7.46 |  |
| Cc1cc(C)nc(O[C@H](C(=O)O)[C@@]2(c3ccccc3)NCC(=O)N(Cc3ccc(F)c(F)c3F)c3ccccc32)n1 (racemic) | 49.7 nM | 6.5 nM | 7.93 |  |
| Cc1cc(C)nc(O[C@H](C(=O)O)[C@@]2(c3ccccc3)NCC(=O)N(Cc3ccccc3)c3ccccc32)n1 (racemic) | 47.4 nM | 6.4 nM | 7.32 |  |
| CCCCc1cccc([C@]2([C@H](Oc3nc(C)cc(C)n3)C(=O)O)NCC(=O)N(Cc3c(C)cc(C)cc3C)c3ccccc32)c1 (racemic) | 13.6 nM | 18.3 nM | 7.83 | ABC [12]: 285 mmHg·h; Duration of action [8]: 24 h; Max effect [9]: -21 mmHg; pA2 [10]: 7.44 |
| Cc1cc(C)nc(O[C@H](C(=O)O)[C@@]2(c3ccccc3)NCC(=O)N(Cc3c(Cl)cccc3Cl)c3ccccc32)n1 (racemic) | 6.6 nM | 1.8 nM | 8.55 |  |
| COc1ccc(CN2C(=O)CN[C@](c3ccc(F)c(C)c3)([C@H](Oc3nc(C)cc(C)n3)C(=O)O)c3ccccc32)cc1 (racemic) | 33.2 nM | 7.3 nM | 6.53 |  |
| CCCCc1cccc([C@]2([C@H](Oc3nc(C)cc(C)n3)C(=O)O)NCC(=O)N(Cc3c(F)cccc3Cl)c3ccccc32)c1 (racemic) | 7.1 nM | 7.6 nM | 8.72 | ABC [12]: 409 mmHg·h; Duration of action [8]: 36 h; Max effect [9]: -23 mmHg; pA2 [10]: 7.88 |
| CCc1cccc([C@]2([C@H](Oc3nc(C)cc(C)n3)C(=O)O)NCC(=O)N(Cc3ccc(OC)cc3)c3ccccc32)c1 (racemic) | 68 nM | 3.1 nM | 7.55 |  |
| CCCCCCN1C(=O)CN[C@](c2ccccc2)([C@H](Oc2nc(C)cc(C)n2)C(=O)O)c2ccccc21 (racemic) | 39.9 nM | 23.7 nM | 6.71 |  |
| Cc1cc(C)nc(O[C@H](C(=O)O)[C@@]2(c3ccccc3)NCC(=O)N(CCc3ccccc3)c3ccccc32)n1 (racemic) | 21.5 nM | 3.9 nM | 7.46 |  |
| Cc1cc(C)nc(O[C@H](C(=O)O)[C@@]2(c3ccccc3)NCC(=O)N(CCO)c3ccccc32)n1 (racemic) | 108 nM | 6.9 nM | 6.79 |  |
| Cc1cc(C)nc(O[C@H](C(=O)O)[C@@]2(c3ccccc3)NCC(=O)N(Cc3c(F)c(F)c(F)c(F)c3F)c3ccccc32)n1 (racemic) | 28.8 nM | 6.8 nM | 7.87 |  |
